# Laboratory results taken from ChEMBL document CHEMBL1255499, “Recombinant phenotyping of cytomegalovirus UL97 kinase sequence variants for ganciclovir resistance” (Antimicrob Agents Chemother, 2010).
# Tests used:
# Human betaherpesvirus 5 [1] = experiment: Antiviral activity against Human cytomegalovirus T3326 harboring Frt motif upstream of UL97 kinase N68D L126Q I244V mutant gene infected in human foreskin fibroblast measured 6 days post infection by SEAP reporter gene assay; settings: Human betaherpesvirus 5, T3326, 144 h
# Human betaherpesvirus 5 [2] = experiment: Antiviral activity against Human cytomegalovirus T2789 expressing UL97 kinase L405P mutant gene infected in human foreskin fibroblast measured 6 days post infection by SEAP reporter gene assay; settings: Human betaherpesvirus 5, T2789, 144 h
# Human betaherpesvirus 5 [3] = experiment: Antiviral activity against Human cytomegalovirus T3099 expressing UL97 kinase H587Y mutant gene infected in human foreskin fibroblast measured 6 days post infection by SEAP reporter gene assay; settings: Human betaherpesvirus 5, T3099, 144 h
# Human betaherpesvirus 5 [4] = experiment: Antiviral activity against Human cytomegalovirus T3130 expressing UL97 kinase V665I mutant gene infected in human foreskin fibroblast measured 6 days post infection by SEAP reporter gene assay; settings: Human betaherpesvirus 5, T3130, 144 h
# Human betaherpesvirus 5 [5] = experiment: Antiviral activity against Human cytomegalovirus T3264 expressing UL97 kinase G623S mutant gene infected in human foreskin fibroblast measured 6 days post infection by SEAP reporter gene assay; assay type: functional, organism-based; settings: Human betaherpesvirus 5, T3264, 144 h
# Summary of the method: (§1)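 Ganciclovir SEAP yield reduction. Confluent HFF (2 × 10⁵ cells/well) infected with cell-free virus stock at MOI 0.02. Inoculum removed after 1.5 h and replaced with medium containing serial 2-fold GCV dilutions, top concentration 4 to 32 μM. Supernatant SEAP read by chemiluminescent substrate at day 6. EC₅₀ is the concentration giving 50% SEAP reduction; mean and SD of ≥7 determinations over ≥4 setup dates.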
# Human betaherpesvirus 5 [6] = experiment: Antiviral activity against Human cytomegalovirus T3253 expressing UL97 kinase K599R mutant gene infected in human foreskin fibroblast measured 6 days post infection by SEAP reporter gene assay; settings: Human betaherpesvirus 5, T3253, 144 h
# Human betaherpesvirus 5 [7] = experiment: Antiviral activity against Human cytomegalovirus T3240 expressing UL97 kinase N510S mutant gene infected in human foreskin fibroblast measured 6 days post infection by SEAP reporter gene assay; assay type: functional, organism-based; settings: Human betaherpesvirus 5, T3240, 144 h; summary of the method: as §1
# Human betaherpesvirus 5 [8] = experiment: Antiviral activity against Human cytomegalovirus T3136 expressing UL97 kinase H469Y mutant gene infected in human foreskin fibroblast measured 6 days post infection by SEAP reporter gene assay; assay type: functional, organism-based; settings: Human betaherpesvirus 5, T3136, 144 h; summary of the method: as §1
# Human betaherpesvirus 5 [9] = experiment: Antiviral activity against Human cytomegalovirus T3243 expressing UL97 kinase T659I mutant gene infected in human foreskin fibroblast measured 6 days post infection by SEAP reporter gene assay; assay type: functional, organism-based; settings: Human betaherpesvirus 5, T3243, 144 h; summary of the method: as §1
# Human betaherpesvirus 5 [10] = experiment: Antiviral activity against Human cytomegalovirus T3185 harboring Frt motif upstream of UL97 gene and expressing UL97 kinase H587Y mutant gene infected in human foreskin fibroblast measured 6 days post infection by SEAP reporter gene assay; settings: Human betaherpesvirus 5, T3185, 144 h
# Human betaherpesvirus 5 [11] = experiment: Antiviral activity against Human cytomegalovirus T3184 expressing UL97 kinase L405P mutant gene infected in human foreskin fibroblast measured 6 days post infection by SEAP reporter gene assay; settings: Human betaherpesvirus 5, T3184, 144 h
# Human betaherpesvirus 5 [12] = experiment: Antiviral activity against Human cytomegalovirus T2255 expressing UL97 kinase A594V mutant gene infected in human foreskin fibroblast measured 6 days post infection by SEAP reporter gene assay; assay type: functional, organism-based; settings: Human betaherpesvirus 5, T2255, 144 h
# Summary of the method: (§2)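 Confluent HFF (2 × 10⁵ cells/well) infected with cell-free recombinant AD169-derived SEAP-reporter CMV at MOI 0.02 for 1.5 h. Inoculum then replaced with medium holding serial 2-fold ganciclovir dilutions, top concentration 4 to 32 μM. Supernatant SEAP read by chemiluminescent substrate at day 6. EC₅₀ is the concentration giving 50% SEAP reduction, reported as mean and SD of ≥7 determinations over ≥4 setup dates.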
# Human betaherpesvirus 5 [13] = experiment: Antiviral activity against Human cytomegalovirus T3146 expressing UL97 kinase K599R mutant gene infected in human foreskin fibroblast measured 6 days post infection by SEAP reporter gene assay; settings: Human betaherpesvirus 5, T3146, 144 h
# Human betaherpesvirus 5 [14] = experiment: Antiviral activity against Human cytomegalovirus T3244 expressing UL97 kinase A588V mutant gene infected in human foreskin fibroblast measured 6 days post infection by SEAP reporter gene assay; settings: Human betaherpesvirus 5, T3244, 144 h
# Human betaherpesvirus 5 [15] = experiment: Antiviral activity against Human cytomegalovirus T3216 expressing UL97 kinase A588V mutant gene infected in human foreskin fibroblast measured 6 days post infection by SEAP reporter gene assay; settings: Human betaherpesvirus 5, T3216, 144 h
# Human betaherpesvirus 5 [16] = experiment: Antiviral activity against Human cytomegalovirus T3135 expressing UL97 kinase H587Y mutant gene infected in human foreskin fibroblast measured 6 days post infection by SEAP reporter gene assay; settings: Human betaherpesvirus 5, T3135, 144 h
# Human betaherpesvirus 5 [17] = experiment: Antiviral activity against Human cytomegalovirus T2924 expressing UL97 kinase H469Y mutant gene infected in human foreskin fibroblast measured 6 days post infection by SEAP reporter gene assay; assay type: functional, organism-based; settings: Human betaherpesvirus 5, T2924, 144 h; summary of the method: as §2
# Human betaherpesvirus 5 [18] = experiment: Antiviral activity against Human cytomegalovirus T3252 expressing UL97 kinase A594V mutant gene infected in human foreskin fibroblast measured 6 days post infection by SEAP reporter gene assay; assay type: functional, organism-based; settings: Human betaherpesvirus 5, T3252, 144 h; summary of the method: as §2
# Human betaherpesvirus 5 [19] = experiment: Antiviral activity against Human cytomegalovirus T3257 expressing UL97 kinase V466M mutant gene infected in human foreskin fibroblast measured 6 days post infection by SEAP reporter gene assay; settings: Human betaherpesvirus 5, T3257, 144 h
# Human betaherpesvirus 5 [20] = experiment: Antiviral activity against Human cytomegalovirus T3239 expressing UL97 kinase V665I mutant gene infected in human foreskin fibroblast measured 6 days post infection by SEAP reporter gene assay; settings: Human betaherpesvirus 5, T3239, 144 h
# Human betaherpesvirus 5 [21] = experiment: Antiviral activity against Human cytomegalovirus T3261 harboring Frt motif upstream of UL97 kinase infected in human foreskin fibroblast measured 6 days post infection by SEAP reporter gene assay; settings: Human betaherpesvirus 5, T3261, 144 h
# Human betaherpesvirus 5 [22] = experiment: Antiviral activity against Human cytomegalovirus T3346 expressing UL97 kinase M460T mutant gene infected in human foreskin fibroblast measured 6 days post infection by SEAP reporter gene assay; assay type: functional, organism-based; settings: Human betaherpesvirus 5, T3346, 144 h; summary of the method: as §2
# Human betaherpesvirus 5 [23] = experiment: Antiviral activity against Human cytomegalovirus T2258 expressing UL97 kinase C592G mutant gene infected in human foreskin fibroblast measured 6 days post infection by SEAP reporter gene assay; assay type: functional, organism-based; settings: Human betaherpesvirus 5, T2258, 144 h; summary of the method: as §2
# Human betaherpesvirus 5 [24] = experiment: Antiviral activity against Human cytomegalovirus T3258 expressing UL97 kinase A594E mutant gene infected in human foreskin fibroblast measured 6 days post infection by SEAP reporter gene assay; settings: Human betaherpesvirus 5, T3258, 144 h
# Human betaherpesvirus 5 [25] = experiment: Antiviral activity against Human cytomegalovirus T3331 expressing UL97 kinase C603R mutant gene infected in human foreskin fibroblast measured 6 days post infection by SEAP reporter gene assay; assay type: functional, organism-based; settings: Human betaherpesvirus 5, T3331, 144 h; summary of the method: as §2
# Human betaherpesvirus 5 [26] = experiment: Antiviral activity against Human cytomegalovirus T3041 expressing UL97 kinase L600I mutant gene infected in human foreskin fibroblast measured 6 days post infection by SEAP reporter gene assay; assay type: functional, organism-based; settings: Human betaherpesvirus 5, T3041, 144 h; summary of the method: as §2
# Human betaherpesvirus 5 [27] = experiment: Antiviral activity against Human cytomegalovirus T3327 expressing UL97 kinase C603S mutant gene infected in human foreskin fibroblast measured 6 days post infection by SEAP reporter gene assay; assay type: functional, organism-based; settings: Human betaherpesvirus 5, T3327, 144 h; summary of the method: as §2
# Human betaherpesvirus 5 [28] = experiment: Antiviral activity against Human cytomegalovirus T3215 expressing UL97 kinase A478V mutant gene infected in human foreskin fibroblast measured 6 days post infection by SEAP reporter gene assay; settings: Human betaherpesvirus 5, T3215, 144 h
# Human betaherpesvirus 5 [29] = experiment: Antiviral activity against Human cytomegalovirus T2233 expressing UL97 kinase H587Y mutant gene infected in human foreskin fibroblast measured 6 days post infection by SEAP reporter gene assay; settings: Human betaherpesvirus 5, T2233, 144 h
# Human betaherpesvirus 5 [30] = experiment: Antiviral activity against Human cytomegalovirus T3329 expressing UL97 kinase C603W mutant gene infected in human foreskin fibroblast measured 6 days post infection by SEAP reporter gene assay; settings: Human betaherpesvirus 5, T3329, 144 h
# Human betaherpesvirus 5 [31] = experiment: Antiviral activity against Human cytomegalovirus T3242 expressing UL97 kinase A478V mutant gene infected in human foreskin fibroblast measured 6 days post infection by SEAP reporter gene assay; settings: Human betaherpesvirus 5, T3242, 144 h
# Human betaherpesvirus 5 [32] = experiment: Antiviral activity against Human cytomegalovirus T2211 expressing UL97 kinase H587Y mutant gene infected in human foreskin fibroblast measured 6 days post infection by SEAP reporter gene assay; settings: Human betaherpesvirus 5, T2211, 144 h
# Human betaherpesvirus 5 [33] = experiment: Antiviral activity against Human cytomegalovirus T3259 expressing UL97 kinase C592G mutant gene infected in human foreskin fibroblast measured 6 days post infection by SEAP reporter gene assay; assay type: functional, organism-based; settings: Human betaherpesvirus 5, T3259, 144 h; summary of the method: as §1
# Human betaherpesvirus 5 [34] = experiment: Antiviral activity against Human cytomegalovirus T2259 expressing UL97 kinase M460V mutant gene infected in human foreskin fibroblast measured 6 days post infection by SEAP reporter gene assay; assay type: functional, organism-based; settings: Human betaherpesvirus 5, T2259, 144 h; summary of the method: as §2
structure (smiles),measurement,setting,value
Nc1nc2c(ncn2COC(CO)CO)c(=O)[nH]1 [GANCICLOVIR],EC50,Human betaherpesvirus 5 [1],1.09 µM
same,EC50,Human betaherpesvirus 5 [2],3.02 µM
same,EC50,Human betaherpesvirus 5 [3],1.02 µM
same,EC50,Human betaherpesvirus 5 [4],1.22 µM
same,EC50,Human betaherpesvirus 5 [5],1.13 µM
same,EC50,Human betaherpesvirus 5 [6],1.23 µM
same,EC50,Human betaherpesvirus 5 [7],1.14 µM
same,EC50,Human betaherpesvirus 5 [8],1.05 µM
same,EC50,Human betaherpesvirus 5 [9],1.26 µM
same,EC50,Human betaherpesvirus 5 [10],0.96 µM
same,EC50,Human betaherpesvirus 5 [11],2.76 µM
same,EC50,Human betaherpesvirus 5 [12],9.24 µM
same,EC50,Human betaherpesvirus 5 [13],0.94 µM
same,EC50,Human betaherpesvirus 5 [14],0.99 µM
same,EC50,Human betaherpesvirus 5 [15],1.23 µM
same,EC50,Human betaherpesvirus 5 [16],1 µM
same,EC50,Human betaherpesvirus 5 [17],1.33 µM
same,EC50,Human betaherpesvirus 5 [18],8.48 µM
same,EC50,Human betaherpesvirus 5 [19],1.24 µM
same,EC50,Human betaherpesvirus 5 [20],1.06 µM
same,EC50,Human betaherpesvirus 5 [21],0.99 µM
same,EC50,Human betaherpesvirus 5 [22],9.24 µM
same,EC50,Human betaherpesvirus 5 [23],3.36 µM
same,EC50,Human betaherpesvirus 5 [24],2.98 µM
same,EC50,Human betaherpesvirus 5 [25],8.18 µM
same,EC50,Human betaherpesvirus 5 [26],1.5 µM
same,EC50,Human betaherpesvirus 5 [27],1.85 µM
same,EC50,Human betaherpesvirus 5 [28],0.95 µM
same,EC50,Human betaherpesvirus 5 [29],1.11 µM
same,EC50,Human betaherpesvirus 5 [30],7.81 µM
same,EC50,Human betaherpesvirus 5 [31],0.77 µM
same,EC50,Human betaherpesvirus 5 [32],1.1 µM
same,EC50,Human betaherpesvirus 5 [33],3 µM
same,EC50,Human betaherpesvirus 5 [34],8.52 µM
